Reference: ChEMBL document CHEMBL4513216, “Probing the Open Global Health Chemical Diversity Library for Multistage-Active Starting Points for Next-Generation Antimalarials” (ACS Infect Dis, 2020)

Assay: Toxicity liver stage against HepG2, at 10uM
Assay type: cell-based
Parameters: test concentration 10 uM, cell line HepG2-A16-CD81EGFP
Settings: human, HepG2-A16-CD81EGFP cells; read-out: INHIBITION
Method in brief: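 Uninfected HepG2-A16-CD81EGFP cells, 3 × 10^3 per well, 1536-well, plated on prespotted compound at 10 μM final, parasite-free screening media added to match infected plates; puromycin 10 μM positive, DMSO 0.5% negative; run in parallel with 48 h PbLuc assay at 37 °C, 5% CO2; viability by CellTiter-Glo luminescence, normalized to controls.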

Row | SMILES | cytotoxicity at 10 µM [%]
1 | O=C(COc1ccccc1)N1C[C@@H](O)[C@H](N2CCCC2)C1 | -6.54
2 | Cc1nnsc1C(=O)N1CCC(c2nc3ccccc3[nH]2)CC1 | 2.5
3 | COCCN1CCN(C(=O)C[C@@H]2C[C@@H](C(C)C)[C@H](CO)C=C2C)CC1 | 4.82
4 | O=C(NCc1ccccc1)NCC1CCN(Cc2ccsc2)CC1 | -14.1
5 | NC(=O)CN1CC2(CCC1=O)CCN(Cc1ccc(Cl)c(F)c1)CC2 | -5
6 | COCc1ncn(Cc2nc(-c3ccco3)oc2C)n1 | -8.53
7 | CN(Cc1n[nH]c2c1CCC2)C(=O)CCc1cc2n(n1)CCNC2 | -10.5
8 | CC(=O)N1N=C(c2ccco2)OC1C(=O)N(CC(C)C)CC(C)C (centres undefined) | -1.31
9 | O=C1CCC2(CCOC2)CN1CCCOc1cccnc1 (centres undefined) | -16.1
10 | CCC(O)CN1CCN(C(=O)c2cccn2Cc2cccnc2)CC1 (centres undefined) | -14.1
11 | O=C(CSc1ccccn1)N1C[C@@H]2CC[C@H]1CN(Cc1cscn1)C2 | 1.93
12 | CCS(=O)(=O)Cc1ccn(-c2cccc(F)c2)n1 | -0.988
13 | COc1cc2nc3n(c(=O)c2cc1OC)CCN(C(=O)C1CC1)CC3 | -13.6
14 | Cc1ccc(CN2CCC3(CC2)CN(C(=O)c2cnccn2)CCO3)o1 | -4
15 | CSc1ccc(-n2ccnc2-c2cc3n(n2)CCNC3)cc1 | -9.94
16 | CC(C)c1ccc(/C=C/CC(=O)NC2CCN(C(N)=O)C2)cc1 (centres undefined) | 0.838
17 | CC(C)CNC(=O)[C@H]1CCS(=O)(=O)[C@@H]2CN(Cc3ccc(F)cc3)C[C@H]12 | 1.26
18 | NC(=O)N1CCCN(C(=O)Nc2cc(-n3cccc3)ccc2F)CC1 | -2.09
19 | COCc1c(C(=O)O)nnn1Cc1cccc(C(F)(F)F)c1 | 2.17
20 | CC(C)(N)c1nc(C(F)F)cc(=O)[nH]1 | 11.9
21 | Cc1cnn(CC2CCCN2C(=O)c2cn(C)c3ccccc23)c1 (centres undefined) | -2.12
22 | O=S1(=O)C[C@@H]2[C@H](C1)N(Cc1cc(F)cc(Cl)c1)CCN2CCO | -4.71

Row | SMILES | cytotoxicity at 10 µM [%]
23 | O=C(c1ccoc1)N1CC[C@@H]2O[C@H](COCc3ccccn3)CC[C@@H]21 | 5.48
24 | CC1CN(Cc2ccc(C#N)cc2F)CCN1Cc1nccn1C (centres undefined) | -4.66
25 | CN(CC(=O)N(C)C(c1ccc(Cl)cc1)c1cccnc1)C1CC1 (centres undefined) | 10.9
26 | Cn1c(SCc2noc(C(C)(C)C)n2)nnc1C1CCS(=O)(=O)C1 (centres undefined) | 8.32
27 | Cc1ccc(S(=O)(=O)NC(=O)CCOCc2ccccc2)s1 | -11.2
28 | CN(Cc1ccccc1)C(=O)CN1CCCC1c1cnn(C)c1 (centres undefined) | 6.91
29 | CC1=C(CCN2CCCC(O)C2)C(C)(C)CCC1 (centres undefined) | 3.43
30 | Cc1cc(CN2C[C@@H]3COC[C@]3(c3nnc(C)o3)C2)no1 | -2.11
31 | Fc1cccc(N2C[C@H]3CCN(c4cccnc4)C[C@H]3C2)c1 | 15.4
32 | COc1ncccc1CN1C[C@H]2C[C@@H](C(=O)NCC3CC3)N(C)[C@H]2C1 | -2.54
33 | COc1cc(NC(=O)c2ccc(C)c(F)c2)c(C(=O)N(C)C)cc1OC | 2.82
34 | Cn1nc(CC(C)(C)C)cc1NC(=O)c1ccc2[nH]nnc2c1 | 1.25
35 | CC(C)c1noc(C2CCN(C(=O)C3CCCO3)CC2)n1 (centres undefined) | 8.35
36 | CC(C)(C)c1nc(CNc2cc3c(cc2Cl)NC(=O)CO3)no1 | -0.438
37 | O=C(CCc1ccsc1)N1CCCC(N2CCNC2=O)C1 (centres undefined) | -5.7
38 | CSc1ccsc1C(=O)NC(C)c1ccc2c(c1)CCC(=O)N2 (centres undefined) | 1.28
39 | Cn1ccnc1CNC[C@H]1Cn2cc(-c3ccccc3)nc2CO1 | -6.09
40 | CC(C)c1nnsc1CNC(=O)C1CCN(C(=O)C2CCC2)CC1 | -2.75
41 | O=C(CCN1CCCC(CO)(CC2CC2)C1)NC1CCCCC1 (centres undefined) | 1.91
42 | CN(C)C(=O)C1CN(Cc2ccsc2)Cc2ccnn2C1 (centres undefined) | -6.75
43 | FC(F)(F)c1cc(NCCn2ncnn2)nc(-c2cccnc2)n1 | 18.9
44 | CCCC(=O)N(CCCN1CCOCC1)c1nc2c(F)cccc2s1 | -10.7

Row | SMILES | cytotoxicity at 10 µM [%]
45 | CCn1ccnc1CN1CCCN(C(=O)c2scnc2C)CC1 | -7.77
46 | Cc1ccc2c(c1)C(=O)NCC1(CCN(C(=O)c3scnc3C)CC1)O2 | -17.3
47 | CO[C@H]1COCCN(C(=O)c2ccc(C#N)cc2)C1 | 4.94
48 | Cc1ncoc1C(=O)N1CCn2c(COc3cccnc3)cnc2C1C (centres undefined) | -8.93
49 | O=C(NCc1nnc2n1CCCC2)c1ccc(C2CCCO2)s1 (centres undefined) | 15.7
50 | CCn1c(N)nc2cc(C(=O)NCCc3ccccc3C)cnc21 | -10.8
51 | CCOC(=O)CNC(=O)C1OC(c2ccccc2)=NN1C(C)=O (centres undefined) | 0.53
52 | Cc1ccccc1NC(=O)CCNC(=O)c1ccoc1 | -0.714
53 | Cc1noc(NC(=O)c2ccc(Br)o2)n1 | -3.75
54 | CCC(=O)N1CCC(c2nc(N3CCOCC3)ncc2S(C)(=O)=O)CC1 | 3.65
55 | Cc1nc[nH]c1CN1CCCn2nc(CN3CCC(F)(F)CC3)cc2C1 | 0.13
56 | Cc1nccc(-c2cccc(NCC(=O)N3CCCC(C)C3)c2)n1 (centres undefined) | -6.27
57 | NC(=O)C1CCCN(C(=O)c2cnc3c(cnn3C3CCCC3)c2)C1 (centres undefined) | -5.54
58 | Cc1ccc(C(=O)N2CCC3(CC2)CC(c2ccccc2)C(=O)N3)cn1 (centres undefined) | -7.42
59 | CCc1nnsc1C(=O)NC1CCN(CCOc2ccc(Br)cc2)CC1 | -9.56
60 | Cc1cn(-c2ccccc2)nc1NS(=O)(=O)c1cccc(C(=O)O)c1 | -10.3
61 | COc1cccc(CN2CCCC2c2cncc(Nc3nncs3)n2)c1 (centres undefined) | 4.73
62 | C1CCC(CNC2CCSCC2)(N2CCOCC2)CC1 | -14.5
63 | COc1ccc(-c2cc(C3CCCNC3)ccn2)cc1 (centres undefined) | 0.288
64 | Cc1cc(NC(=O)CCCn2ccnc2C)nc(C(C)C)n1 | -5.73
65 | CN(Cc1noc2c1CCCC2)C(=O)CN1C(=O)CSc2ccccc21 | -40.5
66 | O=C1CCC2(CCN(c3ncc(F)cn3)CC2)N1Cc1ccncc1 | 5.02

Row | SMILES | cytotoxicity at 10 µM [%]
67 | Cc1ccc(NC2CCN(C(=O)c3cccnc3N(C)C)CC2)nn1 | -12.1
68 | CC(C)(C)c1ncc(C(=O)NCCNC(=O)c2ccco2)s1 | -1.98
69 | CC(CN1CCCC1=O)NC(=O)c1cc(Cl)c2c(c1)OCO2 (centres undefined) | -10.4
70 | Cc1nn(C)cc1CN1C[C@H]2CC[C@@H](C1)N(Cc1c(C)noc1C)C2=O | 5.9
71 | Cc1ncsc1C(=O)N1CCN(CCC(C)C)CC1 | 9.34
72 | COC1CCN(c2ccc(F)cc2CN(C)S(C)(=O)=O)CC1 | -12.5
73 | CN1CCN(C[C@@H]2OC[C@H]3CN(Cc4ccncc4)CC[C@H]32)CC1 | 1.96
74 | Cc1noc(C(C)C)c1C(=O)NCCCN1CCC(C)CC1 | -15.9
75 | CN(C)c1cccc(CNC(=O)Nc2cc(C#N)ccc2Cl)n1 | 21.6
76 | COc1cccc(CNc2nc(N3CCOCC3)ns2)c1OC | -2.76
77 | Cc1cc2n(n1)CC(CNC1CCN(CCc3ccccc3)CC1)CN2 (centres undefined) | 2.7
78 | CC(O)(CNC(=O)NCc1cccc(-n2cncn2)c1)c1ccco1 (centres undefined) | 15
79 | O=C(c1n[nH]c2c1CCC2)N1CCCC1c1nc(-c2ccccn2)no1 (centres undefined) | -1.82
80 | CC(C)(C)n1ncc(C(=O)NCCCC(N)=O)c1C(F)(F)F | 8.85
81 | CCN1CC[C@@]2(C(=O)N3CCOCC3)CCN(S(=O)(=O)CC)CC[C@@H]12 | 8.92
82 | O=C1CCC2(CCCN(CCc3ccccc3)C2)N1Cc1cccnc1 (centres undefined) | 4.05
83 | Cc1nn(C)cc1CN1CCc2c(nc(-c3ccccn3)[nH]c2=O)C1 | -32.1
84 | Cc1cc(C)cc(OCCN(C)C(=O)NC(C)c2nncn2C)c1 (centres undefined) | -19.1
85 | CNC(=O)NC(=O)CN1CCN(CC2CC2)c2ccccc21 | 10.4
86 | Cc1n[nH]c(C)c1CC(=O)N1CCC(O)(CN2CCOCC2)C1 (centres undefined) | 3.1
87 | CC(C)NS(=O)(=O)c1cc(C(=O)O)cc(-c2ccc(CN(C)C)cc2)c1 | 13.3
88 | Cc1nn(C)c2cnn(Cc3ccc(C(=O)NC4CC4)o3)c12 | 9.43

Row | SMILES | cytotoxicity at 10 µM [%]
89 | CC(C)c1nnc2n1CCN(Cc1csc(CC(=O)N(C)C)n1)C2 | -15.9
90 | Cc1cccc2[nH]c(C3CCCN(Cc4ccccc4C(=O)O)C3)nc12 (centres undefined) | 7.28
91 | Cc1cc(C(=O)CN(Cc2cccnc2)CC2CCCO2)c(C)[nH]1 (centres undefined) | -1.26
92 | COc1cccc(C2CCCN2C(=O)c2cc3c(nc2OC)CCC3)c1 (centres undefined) | -10.2
93 | Cc1ccccc1N1CC2(CCCCN2CC2CC2)CC1=O (centres undefined) | 10.4
94 | COC(=O)COn1c(OC)nc2ccccc2c1=O | -4.73
95 | O=C1CSC(c2ccncc2)c2c[nH]nc2N1 (centres undefined) | 13
96 | CC(C)n1nc2c(cc1=O)CN(c1ncnc3ccsc13)CC2 | 60.6
97 | CSc1nnc(CNC(=O)Nc2ccccc2F)n1C | 4.09
98 | CCCSCC(=O)Nc1ncn(CC(=O)N2CCCCCC2)n1 | -3.91
99 | COc1ccnc(N2Cc3cnc(C(C)(C)C)nc3C2)n1 | -9.85
100 | CC(CN1CCC(c2ccccc2)CC1)n1cnc2ccccc21 (centres undefined) | 15.5
101 | Cc1nc(CNC(=O)NCc2cccnc2N(C)C)cs1 | -2.15
102 | CNC(=O)[C@@H](c1ccccc1OC)N1CCC[C@H]1C(=O)N1CCC1 | 1.44
103 | Cc1ccc2nc(CN(C)Cc3n[nH]c4c3CCCCC4)[nH]c2c1C | 17.1
104 | CC(C)(O)CN1CCN(C(=O)COCc2ccccc2Cl)CC1 | -4.72
105 | COc1ccc(OC)c(C2CCN(C(=O)CCc3n[nH]c(N)n3)C2)c1 (centres undefined) | 5.27
106 | O=C(CNC(=O)C1CC1)NCC1CCCC1 | 2.12
107 | CCN(C(=O)c1nc2c(s1)CCCN2Cc1ccccc1)C(C)C | 14.2
108 | Cc1ccccc1C1CCN(C(=O)CCNS(C)(=O)=O)C1 (centres undefined) | -1.03
109 | CC(C)(C)NC(=O)CNC(=O)c1cccnc1Oc1cccnc1 | 4.11
